From ChEMBL document CHEMBL4689842, “EUbOPEN Chemogenomics Library wave 1” (2021)

Test system: HEK-293T
Test: Multiplex assay against HEK293T;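 for Population Tubulin-Different-Phenotype (%): share of the cells with healthy nuclei that show this phenotype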
Assay type: toxicity, cell-based
Settings: human
Method in brief: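 On a CQ1 microscope at 37°C and 5% CO2, live cells were imaged after compound addition. They had been stained at seeding with Hoechst33342, BioTracker Green Microtubule Cytoskeleton Dye, MitoTracker Red and Annexin V Alexa Fluor 680. CellPathfinder machine-learning gating assigned cells to Hoechst high-intensity objects or normal cells, normal cells to healthy, pyknosed or fragmented nuclei, and pyknosed cells to mitotic or apoptotic. Tubulin, mitochondrial-mass and membrane-permeability phenotypes are per cents of healthy-nucleus cells.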

[1] = 12 h, 1 µM, compound concentration 1 uM, replicate 1
[2] = 12 h, 1 µM, compound concentration 1 uM, replicate 2
[3] = 12 h, 10 µM, compound concentration 10 uM, replicate 1
[4] = 12 h, 10 µM, compound concentration 10 uM, replicate 2
[5] = 24 h, 1 µM, compound concentration 1 uM, replicate 1
[6] = 24 h, 1 µM, compound concentration 1 uM, replicate 2
[7] = 24 h, 10 µM, compound concentration 10 uM, replicate 1
[8] = 24 h, 10 µM, compound concentration 10 uM, replicate 2
[9] = 48 h, 1 µM, compound concentration 1 uM, replicate 1
[10] = 48 h, 1 µM, compound concentration 1 uM, replicate 2
[11] = 48 h, 10 µM, compound concentration 10 uM, replicate 1
[12] = 48 h, 10 µM, compound concentration 10 uM, replicate 2

## CCOc1cc(C(=O)N2CCC(N3CCN(C)CC3)CC2)ccc1Nc1ncc2c(n1)N(C1CCCC1)c1ccccc1C(=O)N2C
[1]
  Population Apoptotic (%): 61%
  Population Fragmented Nuclei (%): 16%
  Population Hoechst High Intensity Objects (%): 18%
  Population Membrane Permeable-Phenotype (%): 5%
  Population Mitochondria Different-Phenotype (%): 93%
  Population Mitotic Cells (%): 38%
  Population Normal (%): 81%
  Population Pyknosed Nuclei (%): 57%
  Population Tubulin-Different-Phenotype (%): 81%
  Total Cell Count: 371
[2]
  Population Apoptotic (%): 60%
  Population Fragmented Nuclei (%): 4%
  Population Healthy Nuclei (%): 25%
  Population Hoechst High Intensity Objects (%): 5%
  Population Membrane Permeable-Phenotype (%): 9%
  Population Mitochondria Different-Phenotype (%): 88%
  Population Mitotic Cells (%): 39%
  Population Normal (%): 94%
  Population Pyknosed Nuclei (%): 70%
  Population Tubulin-Different-Phenotype (%): 79%
  Total Cell Count: 178
[3]
  Population Apoptotic (%): 83%
  Population Fragmented Nuclei (%): 8%
  Population Healthy Nuclei (%): 12%
  Population Hoechst High Intensity Objects (%): 15%
  Population Mitochondria Different-Phenotype (%): 95%
  Population Mitotic Cells (%): 16%
  Population Normal (%): 84%
  Population Pyknosed Nuclei (%): 79%
  Population Tubulin-Different-Phenotype (%): 60%
  Total Cell Count: 215
[4]
  Population Apoptotic (%): 92%
  Population Fragmented Nuclei (%): 5%
  Population Healthy Nuclei (%): 6%
  Population Hoechst High Intensity Objects (%): 7%
  Population Membrane Permeable-Phenotype (%): 0%
  Population Mitochondria Different-Phenotype (%): 100%
  Population Mitotic Cells (%): 7%
  Population Normal (%): 92%
  Population Pyknosed Nuclei (%): 88%
  Population Tubulin-Different-Phenotype (%): 16%
  Total Cell Count: 216
[5]
  Population Apoptotic (%): 63%
  Population Fragmented Nuclei (%): 19%
  Population Hoechst High Intensity Objects (%): 19%
  Population Membrane Permeable-Phenotype (%): 3%
  Population Mitochondria Different-Phenotype (%): 96%
  Population Mitotic Cells (%): 36%
  Population Normal (%): 80%
  Population Pyknosed Nuclei (%): 54%
  Population Tubulin-Different-Phenotype (%): 83%
  Total Cell Count: 391
[6]
  Population Apoptotic (%): 66%
  Population Fragmented Nuclei (%): 4%
  Population Healthy Nuclei (%): 26%
  Population Hoechst High Intensity Objects (%): 3%
  Population Membrane Permeable-Phenotype (%): 5%
  Population Mitochondria Different-Phenotype (%): 92%
  Population Mitotic Cells (%): 33%
  Population Normal (%): 96%
  Population Pyknosed Nuclei (%): 69%
  Population Tubulin-Different-Phenotype (%): 75%
  Total Cell Count: 204
[7]
  Population Apoptotic (%): 91%
  Population Fragmented Nuclei (%): 15%
  Population Healthy Nuclei (%): 4%
  Population Hoechst High Intensity Objects (%): 19%
  Population Membrane Permeable-Phenotype (%): 0%
  Population Mitochondria Different-Phenotype (%): 100%
  Population Mitotic Cells (%): 8%
  Population Normal (%): 80%
  Population Pyknosed Nuclei (%): 80%
  Population Tubulin-Different-Phenotype (%): 37%
  Total Cell Count: 206
[8]
  Population Apoptotic (%): 93%
  Population Fragmented Nuclei (%): 6%
  Population Healthy Nuclei (%): 18%
  Population Hoechst High Intensity Objects (%): 11%
  Population Mitochondria Different-Phenotype (%): 97%
  Population Mitotic Cells (%): 6%
  Population Normal (%): 88%
  Population Pyknosed Nuclei (%): 74%
  Population Tubulin-Different-Phenotype (%): 21%
  Total Cell Count: 222
[9]
  Population Apoptotic (%): 64%
  Population Fragmented Nuclei (%): 22%
  Population Healthy Nuclei (%): 31%
  Population Hoechst High Intensity Objects (%): 20%
  Population Mitochondria Different-Phenotype (%): 91%
  Population Mitotic Cells (%): 35%
  Population Normal (%): 79%
  Population Pyknosed Nuclei (%): 46%
  Population Tubulin-Different-Phenotype (%): 65%
  Total Cell Count: 400
[10]
  Population Apoptotic (%): 58%
  Population Fragmented Nuclei (%): 8%
  Population Healthy Nuclei (%): 48%
  Population Hoechst High Intensity Objects (%): 5%
  Population Membrane Permeable-Phenotype (%): 0%
  Population Mitochondria Different-Phenotype (%): 72%
  Population Mitotic Cells (%): 41%
  Population Normal (%): 94%
  Population Pyknosed Nuclei (%): 43%
  Population Tubulin-Different-Phenotype (%): 63%
  Total Cell Count: 239
[11]
  Population Apoptotic (%): 90%
  Population Fragmented Nuclei (%): 23%
  Population Healthy Nuclei (%): 2%
  Population Hoechst High Intensity Objects (%): 20%
  Population Membrane Permeable-Phenotype (%): 0%
  Population Mitotic Cells (%): 9%
  Population Normal (%): 79%
  Population Pyknosed Nuclei (%): 74%
  Population Tubulin-Different-Phenotype (%): 75%
  Total Cell Count: 233
[12]
  Population Apoptotic (%): 98%
  Population Fragmented Nuclei (%): 13%
  Population Healthy Nuclei (%): 11%
  Population Hoechst High Intensity Objects (%): 10%
  Population Membrane Permeable-Phenotype (%): 5%
  Population Mitochondria Different-Phenotype (%): 100%
  Population Mitotic Cells (%): 1%
  Population Normal (%): 90%
  Population Pyknosed Nuclei (%): 75%
  Population Tubulin-Different-Phenotype (%): 50%
  Total Cell Count: 200

## Cc1cc(C)c(S(=O)(=O)N(Cc2ccc(-c3cccc(S(C)(=O)=O)c3)cc2)Cc2ccc(C(F)(F)F)o2)c(C)c1
[1]
  Population Apoptotic (%): 47%
  Population Fragmented Nuclei (%): 13%
  Population Healthy Nuclei (%): 36%
  Population Hoechst High Intensity Objects (%): 10%
  Population Membrane Permeable-Phenotype (%): 3%
  Population Mitochondria Different-Phenotype (%): 81%
  Population Mitotic Cells (%): 52%
  Population Normal (%): 89%
  Population Pyknosed Nuclei (%): 49%
  Population Tubulin-Different-Phenotype (%): 59%
  Total Cell Count: 263
[2]
  Population Apoptotic (%): 13%
  Population Fragmented Nuclei (%): 6%
  Population Healthy Nuclei (%): 49%
  Population Hoechst High Intensity Objects (%): 4%
  Population Membrane Permeable-Phenotype (%): 9%
  Population Mitochondria Different-Phenotype (%): 13%
  Population Mitotic Cells (%): 86%
  Population Normal (%): 95%
  Population Pyknosed Nuclei (%): 43%
  Population Tubulin-Different-Phenotype (%): 9%
  Total Cell Count: 213
[3]
  Population Apoptotic (%): 52%
  Population Fragmented Nuclei (%): 12%
  Population Healthy Nuclei (%): 35%
  Population Hoechst High Intensity Objects (%): 14%
  Population Membrane Permeable-Phenotype (%): 10%
  Population Mitochondria Different-Phenotype (%): 89%
  Population Mitotic Cells (%): 47%
  Population Normal (%): 85%
  Population Pyknosed Nuclei (%): 51%
  Population Tubulin-Different-Phenotype (%): 90%
  Total Cell Count: 216
[4]
  Population Apoptotic (%): 6%
  Population Fragmented Nuclei (%): 9%
  Population Healthy Nuclei (%): 48%
  Population Hoechst High Intensity Objects (%): 2%
  Population Membrane Permeable-Phenotype (%): 5%
  Population Mitochondria Different-Phenotype (%): 20%
  Population Mitotic Cells (%): 93%
  Population Normal (%): 97%
  Population Pyknosed Nuclei (%): 41%
  Population Tubulin-Different-Phenotype (%): 16%
  Total Cell Count: 145
[5]
  Population Apoptotic (%): 43%
  Population Fragmented Nuclei (%): 13%
  Population Healthy Nuclei (%): 44%
  Population Hoechst High Intensity Objects (%): 9%
  Population Membrane Permeable-Phenotype (%): 2%
  Population Mitochondria Different-Phenotype (%): 66%
  Population Mitotic Cells (%): 56%
  Population Normal (%): 90%
  Population Pyknosed Nuclei (%): 42%
  Population Tubulin-Different-Phenotype (%): 49%
  Total Cell Count: 304
[6]
  Population Apoptotic (%): 9%
  Population Fragmented Nuclei (%): 6%
  Population Healthy Nuclei (%): 64%
  Population Hoechst High Intensity Objects (%): 2%
  Population Membrane Permeable-Phenotype (%): 10%
  Population Mitochondria Different-Phenotype (%): 10%
  Population Mitotic Cells (%): 90%
  Population Normal (%): 97%
  Population Pyknosed Nuclei (%): 29%
  Population Tubulin-Different-Phenotype (%): 29%
  Total Cell Count: 261
[7]
  Population Apoptotic (%): 52%
  Population Fragmented Nuclei (%): 13%
  Population Healthy Nuclei (%): 38%
  Population Hoechst High Intensity Objects (%): 15%
  Population Membrane Permeable-Phenotype (%): 9%
  Population Mitochondria Different-Phenotype (%): 74%
  Population Mitotic Cells (%): 47%
  Population Normal (%): 84%
  Population Pyknosed Nuclei (%): 48%
  Population Tubulin-Different-Phenotype (%): 89%
  Total Cell Count: 225
[8]
  Population Apoptotic (%): 11%
  Population Fragmented Nuclei (%): 7%
  Population Healthy Nuclei (%): 72%
  Population Hoechst High Intensity Objects (%): 3%
  Population Membrane Permeable-Phenotype (%): 6%
  Population Mitochondria Different-Phenotype (%): 10%
  Population Mitotic Cells (%): 88%
  Population Normal (%): 96%
  Population Pyknosed Nuclei (%): 19%
  Population Tubulin-Different-Phenotype (%): 24%
  Total Cell Count: 187
[9]
  Population Apoptotic (%): 46%
  Population Fragmented Nuclei (%): 13%
  Population Healthy Nuclei (%): 61%
  Population Hoechst High Intensity Objects (%): 8%
  Population Membrane Permeable-Phenotype (%): 4%
  Population Mitochondria Different-Phenotype (%): 38%
  Population Mitotic Cells (%): 53%
  Population Normal (%): 91%
  Population Pyknosed Nuclei (%): 25%
  Population Tubulin-Different-Phenotype (%): 39%
  Total Cell Count: 387
[10]
  Population Apoptotic (%): 9%
  Population Fragmented Nuclei (%): 6%
  Population Healthy Nuclei (%): 81%
  Population Hoechst High Intensity Objects (%): 2%
  Population Membrane Permeable-Phenotype (%): 7%
  Population Mitochondria Different-Phenotype (%): 5%
  Population Mitotic Cells (%): 90%
  Population Normal (%): 97%
  Population Pyknosed Nuclei (%): 11%
  Population Tubulin-Different-Phenotype (%): 20%
  Total Cell Count: 474
[11]
  Population Apoptotic (%): 45%
  Population Fragmented Nuclei (%): 13%
  Population Healthy Nuclei (%): 60%
  Population Hoechst High Intensity Objects (%): 6%
  Population Membrane Permeable-Phenotype (%): 7%
  Population Mitochondria Different-Phenotype (%): 57%
  Population Mitotic Cells (%): 54%
  Population Normal (%): 93%
  Population Pyknosed Nuclei (%): 25%
  Population Tubulin-Different-Phenotype (%): 80%
  Total Cell Count: 302
[12]
  Population Apoptotic (%): 16%
  Population Fragmented Nuclei (%): 8%
  Population Healthy Nuclei (%): 84%
  Population Hoechst High Intensity Objects (%): 1%
  Population Membrane Permeable-Phenotype (%): 3%
  Population Mitochondria Different-Phenotype (%): 3%
  Population Mitotic Cells (%): 84%
  Population Normal (%): 98%
  Population Pyknosed Nuclei (%): 6%
  Population Tubulin-Different-Phenotype (%): 9%
  Total Cell Count: 367
